The test system of assay [1] is SF-295. Put plainly: Cytotoxicity against human SF295 cells. The format is functional.
Assay [2] has as its system K562. Put plainly: Cytotoxicity against human K562 cells. The format is functional.
The test system of assay [3] is DU-145. The assay is described as follows: Cytotoxicity against human DU145 cells. The format is functional.
Assay [4] deals with HCT-15. The assay is described as follows: Cytotoxicity against human HCT15 cells. The format is functional.
Assay [5] deals with LOX IMVI. The assay is described as follows: Cytotoxicity against human LOX IMVI cells. The class given is functional.
In assay [6] the test system is OVCAR-3. The assay is described as follows: Cytotoxicity against human OVCAR-3 cells. The class given is functional.
Assay [7] has as its system MDA-MB-435. The assay is described as follows: Cytotoxicity against human MDA-MB-435 cells. The format is functional.
The test system of assay [8] is K562. The assay is described as follows: Cell cycle arrest in human K562 cells by accumulation at G0/G1 phase cell at 50 uM after 24 hrs relative to control. The format is functional. The method, boiled down:
(§1)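 K-562 cells (RPMI 1640, 10% fetal calf serum, 37 °C, 5% CO2) exposed 24 h, pelleted, fixed in ice-cold 70% ethanol 30 min, RNase A (1 mg/ml) 37 °C 30 min, propidium iodide stain 30 min at room temperature in the dark; DNA content of 10,000 events by flow cytometry; phase and sub-G1 percentages compared with untreated control.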

In assay [9] the test system is K562. The assay is described as follows: Cell cycle arrest in human K562 cells by accumulation at S phase cell at 50 uM after 24 hrs relative to control. The format is functional. The method, boiled down:
as §1

In assay [10] the test system is K562. Put plainly: Cell cycle arrest in human K562 cells by accumulation at G2/M phase cell at 50 uM after 24 hrs relative to control. The format is functional. The method, boiled down: as §1
The test system of assay [11] is K562. The assay is described as follows: Induction of apoptosis in human K562 cells assessed as accumulation at subG1 phase at 50 uM after 24 hrs relative to control. The class given is functional. The method, boiled down:
as §1

In assay [12] the target is T1, Caspase-3 (Homo sapiens) (UniProt P42574).
T1 sequence (whole entry): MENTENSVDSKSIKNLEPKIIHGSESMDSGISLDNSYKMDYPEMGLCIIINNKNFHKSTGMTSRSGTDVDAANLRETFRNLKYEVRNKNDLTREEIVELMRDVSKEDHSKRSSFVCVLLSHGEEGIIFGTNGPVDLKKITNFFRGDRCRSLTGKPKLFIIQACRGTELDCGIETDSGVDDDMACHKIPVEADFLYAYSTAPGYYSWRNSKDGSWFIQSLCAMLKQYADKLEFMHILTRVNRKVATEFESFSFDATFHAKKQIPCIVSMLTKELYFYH
The assay is described as follows: Increase in caspase 3 activation in human K562 cells at 50 uM relative to control. The format is cell-based. The method, boiled down:
(§2)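 K-562 cells treated 24 h, washed, lysed in 50 mM Tris-HCl pH 7.4, 1 mM EDTA, 10 mM EGTA, spun 18,000g 3 min; lysate (50 µg protein) incubated with 100 µM caspase-specific colorimetric substrate at 37 °C for 1 h; cleavage read as absorbance at 405 nm, expressed as fold of control.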

Assay [13] concerns the target T1, Caspase-3 (Homo sapiens). The assay is described as follows: Increase in caspase 3 activation in human K562 cells at 25 uM relative to control. The class given is cell-based. The method, boiled down: as §2
Assay [14] deals with Caspase-8 (Homo sapiens) (UniProt Q14790). Put plainly: Increase in caspase 8 activation in human K562 cells at 25 uM relative to control. The format is cell-based. The method, boiled down: as §2
For assay [15] the target is unchanged. Put plainly: Increase in caspase 8 activation in human K562 cells at 50 uM relative to control. The class given is cell-based. The method, boiled down: as §2
Assay [16] addresses T2, Caspase-9 (Homo sapiens) (UniProt P55211).
T2 sequence (whole entry): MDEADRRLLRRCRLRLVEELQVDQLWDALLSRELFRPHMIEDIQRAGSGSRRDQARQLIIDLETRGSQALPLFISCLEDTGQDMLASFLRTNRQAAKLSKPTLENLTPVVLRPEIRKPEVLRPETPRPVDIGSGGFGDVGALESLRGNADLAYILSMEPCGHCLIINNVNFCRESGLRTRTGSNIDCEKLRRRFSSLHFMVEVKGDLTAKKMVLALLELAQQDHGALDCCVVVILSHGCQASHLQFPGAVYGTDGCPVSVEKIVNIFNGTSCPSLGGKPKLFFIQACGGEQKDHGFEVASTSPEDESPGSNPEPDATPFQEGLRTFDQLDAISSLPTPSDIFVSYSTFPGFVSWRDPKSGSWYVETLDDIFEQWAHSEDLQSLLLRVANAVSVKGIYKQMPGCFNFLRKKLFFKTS
Put plainly: Increase in caspase 9 activation in human K562 cells at 25 uM relative to control. The format is cell-based. The method, boiled down:
as §2

The target in assay [17] is T2, Caspase-9 (Homo sapiens). The assay is described as follows: Increase in caspase 9 activation in human K562 cells at 50 uM relative to control. The class given is cell-based. The method, boiled down: as §2
Assay [18] has as its system K562. The assay is described as follows: Induction of apoptosis in human K562 cells at 50 uM in presence of Z-DEVD-FMK. The class given is functional. The method, boiled down: (§3)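 K-562 cells preincubated 1 h with caspase-3 (Z-DEVD-FMK), -8 (Z-IETD-FMK) or -9 (Z-LEHD-FMK) inhibitor, then exposed 24 h; cells fixed in 70% ethanol, RNase A (500 U/ml) 37 °C 15 min, propidium iodide 50 µg/ml in PBS; sub-G1 fraction by flow cytometry.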

Assay [19] relates to K562. The assay is described as follows: Induction of apoptosis in human K562 cells at 50 uM in presence of Z-IETD-FMK. The class given is functional. The method, boiled down: as §3
Assay [20] has as its system K562. The assay is described as follows: Induction of apoptosis in human K562 cells at 50 uM in presence of Z-LEHD-FMK. The format is functional. The method, boiled down:
as §3

Caspase-8 (Homo sapiens), sequence (Q14790 217-374 limits assumed): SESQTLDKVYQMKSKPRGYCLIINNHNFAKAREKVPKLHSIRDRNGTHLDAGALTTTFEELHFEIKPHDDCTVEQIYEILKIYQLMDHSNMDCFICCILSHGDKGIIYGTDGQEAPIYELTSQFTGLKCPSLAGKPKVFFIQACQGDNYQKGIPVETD
Caspase-8 (Homo sapiens), sequence (Q14790 385-479 limits assumed): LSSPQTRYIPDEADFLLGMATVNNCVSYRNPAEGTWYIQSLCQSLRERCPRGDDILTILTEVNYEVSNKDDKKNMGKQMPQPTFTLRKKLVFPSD

`OCCCCC#Cc1ccccc1C#Cc1ccc(O)cc1`: the GI50 was 16.2 µM in [1]; 20.4 µM in [2]; 16.8 µM in assay [3]; 14.1 µM in assay [4]; 13.6 µM in assay [5]; 14.8 µM in assay [6]. In [7], the GI50 turned out to be 16.1 µM. Moreover, the Activity is recorded as 25.6% in assay [8]; 39.5% in assay [9]; 34.9% in assay [10]; 23.56% in assay [11]; 17% in assay [18]; 19% in [19]. In addition, the Activity in assay [20] was 42%. Also, the Fold change is 2.6 in [12]; 1.4 in [13]; 1.2 in assay [14]; 1.8 in assay [15]; 1.5 in assay [16]; 1.7 in [17].

As a reminder, the GI50 is the concentration that inhibits growth by half.

Values taken from ChEMBL document CHEMBL1143665, “Novel acyclic enediynes inhibit Cyclin A and Cdc25C expression and induce apoptosis phenomenon to show potent antitumor proliferation” (2007).
